Experimental data from ChEMBL document CHEMBL4373657, “Derivatives of a new heterocyclic system - pyrano[3,4-c][1,2,4]triazolo[4,3-a]pyridines: synthesis, docking analysis and neurotropic activity” (Medchemcomm, 2019).
Activity calls are given as the source filed them. The calls are words filed in the database; no cut-off is given here.

Legend:
[1] = Neurotoxicity in ip dosed mouse assessed as myorelaxation measured for 2 mins by rotarod test; assay type: toxicity, organism-based; details: in vivo
How it was run: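 Mice were placed on a corrugated rubber-coated metal rod rotating at 5 rpm, and the number staying on for 2 min was counted. TD50 was derived by Litchfield–Wilcoxon probit analysis.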

Mus musculus [2] = assay: Anticonvulsant activity in mouse assessed as MES-induced […] seizures at 10 to 100 mg/kg, ip administered 45 mins before electrical stimulation; assay type: functional, organism-based
Mus musculus [3] = assay: Anticonvulsant activity in mouse assessed as MES-induced tonic seizures at 10 to 100 mg/kg, ip administered 45 mins before electrical stimulation; assay type: functional, organism-based
How it was run: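 Mice, 8 per dose. Compounds given i.p. at 10, 25, 50, 75 or 100 mg kg–1 in carboxymethylcellulose/Tween-80 suspension, 45 min before maximal electroshock (50 mA, 0.2 s, 50 imp s–1); controls received emulsifier. Endpoint was prevention of the tonic-extensor phase.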

[4] = Neurotoxicity in mouse assessed as myorelaxation at 50 to 100 mg/kg, ip measured for 2 mins by rotarod test; assay type: toxicity, organism-based; details: in vivo
How it was run: (§1)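 Mice dosed i.p. at 50–100 mg kg–1; reference drugs given at effective anticonvulsant doses. Mice were placed on a corrugated rubber-coated metal rod rotating at 5 rpm, and the number staying on for 2 min was counted. TD50 was derived by Litchfield–Wilcoxon probit analysis.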

Mus musculus [5] = assay: Anticonvulsant activity in mouse assessed as proportion of animals displaying reduction in PTZ-induced clonic seizures at 50 mg/kg, ip administered 45 mins before PTZ stimulation relative to control; assay type: functional; parameters: scale not given: the % may be the effect or the level left
How it was run: (§2)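 Outbred mice (18–22 g), 8 per dose. Compounds given i.p. at 10–100 mg kg–1 as a carboxymethylcellulose/Tween-80 suspension, 45 min before s.c. pentylenetetrazole 90 mg kg–1; controls received emulsifier. Endpoint was prevention of clonic seizures. ED50 was derived by Litchfield–Wilcoxon probit analysis.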

[6] = Neurotoxicity in mouse assessed as motor coordination at 50 to 100 mg/kg, ip by rotarod test; assay type: toxicity, organism-based; details: in vivo; how it was run: as §1
[7] = Neurotoxicity in ip dosed mouse assessed as maximum tolerated dose by rotarod test; assay type: toxicity, organism-based; details: in vivo
How it was run: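 Mice given compounds i.p. at […] to 1800 mg/kg to establish the maximal tolerated dose.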

Mus musculus [8] = assay: Antidepressant activity in mouse assessed as total time of immobilization at 50 mg/kg, ip measured for 6 mins by forced swimming test (reference value: 81 secs); assay type: functional
How it was run: (§3)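 Each mouse swam in a glass container (22 cm high, 14 cm diameter) one-third filled with water, under natural light. Over 6 min, latency to first immobilization, total immobilization time and total active swimming time were recorded.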

Mus musculus [9] = assay: Sedative activity in mouse assessed as time spent in center at 50 mg/kg, ip measured for 5 mins by elevated plus maze test (reference value: 21.8 secs); assay type: functional
Mus musculus [10] = assay: Anticonvulsant activity in ip dosed mouse assessed as reduction in PTZ-induced clonic seizures administered 45 mins before PTZ stimulation; assay type: functional; how it was run: as §2
Mus musculus [11] = assay: Antianxiety activity in mouse assessed as increase in time spent in open arms at 50 mg/kg, ip measured for 5 mins by elevated plus maze test; assay type: functional
Rattus norvegicus [12] = assay: Antianxiety activity in Wistar rat assessed as increase in number of sniffing cell examinations at 50 mg/kg, ip measured for 5 mins by open field test; assay type: functional, organism-based
How it was run: (§4)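 Male Wistar rats (120–140 g), n = 8 per compound, control and reference. Single i.p. dose of 50 mg kg–1 as a suspension in methylcarboxycellulose with Tween-80; controls received emulsifier. Daytime, natural light. Over 5 min, horizontal movements, rearings (vertical movements) and cell sniffings were counted.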

Mus musculus [13] = assay: Anticonvulsant activity in mouse assessed as reduction in PTZ-induced clonic seizures at 25 mg/kg, ip administered 45 mins before PTZ stimulation; assay type: functional, organism-based; how it was run: as §2
[14] = Protection index, ratio of TD50 for neurotoxicity in ip dosed mouse to ED50 for anticonvulsant activity in ip dosed mouse; assay type: toxicity, organism-based; details: in vivo, read-out: Ratio TD50/ED50
Mus musculus [15] = assay: Antianxiety activity in mouse assessed as time spent in closed arms at 50 mg/kg, ip measured for 5 mins by elevated plus maze test (reference value: 278.2 secs); assay type: functional
Rattus norvegicus [16] = assay: Antianxiety activity in Wistar rat assessed as horizontal movement of animals at 50 mg/kg, ip measured for 5 mins by open field test; assay type: functional, organism-based; how it was run: as §4
Mus musculus [17] = assay: Antidepressant activity in mouse assessed as latent period of first immobilization at 50 mg/kg, ip measured for 6 mins by forced swimming test (reference value: 92 secs); assay type: functional; how it was run: as §3
Mus musculus [18] = assay: Antidepressant activity in mouse assessed as total time of active swimming at 50 mg/kg, ip measured for 6 mins by forced swimming test (reference value: 282 secs); assay type: functional; how it was run: as §3
Rattus norvegicus [19] = assay: Antianxiety activity in Wistar rat assessed as vertical movement of animals at 50 mg/kg, ip measured for 5 mins by open field test; assay type: functional, organism-based; how it was run: as §4

SMILES	TD50 at 2 min [1]	Activity (Mus musculus [2])	Activity (Mus musculus [3])	Activity [4]	Activity (Mus musculus [5])	Activity [6]	MTD [7]	Time (Mus musculus [8])	Time (Mus musculus [9])	ED50 (Mus musculus [10])	Time (Mus musculus [11])	Activity (Rattus norvegicus [12])	anticonvulsant activity (active/inactive) (Mus musculus [13])	selectivity ratio [14]	Time (Mus musculus [15])	Activity (Rattus norvegicus [16])	Time (Mus musculus [17])	Time (Mus musculus [18])	Activity (Rattus norvegicus [19])
CC1(C)Cc2c(C#N)c(Nc3ccccc3)n3c(SCC(=O)c4ccc(Cl)cc4)nnc3c2CO1	> 500 mg/kg	inactive	inactive	Non-Toxic	20%	Non-Toxic	1150 mg/kg	–	–	–	–	–	–	–	–	–	–	–	–
CC1(C)Cc2c(C#N)c(Nc3ccccc3)n3c(SCC(=O)c4ccc([N+](=O)[O-])cc4)nnc3c2CO1	> 520 mg/kg	inactive	inactive	Non-Toxic	40%	Non-Toxic	1250 mg/kg	–	–	–	–	–	–	–	–	–	–	–	–
Cc1ccc(Nc2c(C#N)c3c(c4nnc(SCC(=O)c5ccc([N+](=O)[O-])cc5)n24)COC(C)(C)C3)cc1	> 500 mg/kg	inactive	inactive	Non-Toxic	40%	Non-Toxic	1250 mg/kg	–	–	–	–	–	–	–	–	–	–	–	–
Cc1cccc(NC(=O)CSc2nnc3c4c(c(C#N)c(Nc5ccccc5)n23)CC(C)(C)OC4)c1	> 500 mg/kg	inactive	inactive	Non-Toxic	20%	Non-Toxic	1300 mg/kg	–	–	–	–	–	–	–	–	–	–	–	–
Cc1ccc(Nc2c(C#N)c3c(c4nnc(SCc5ccccc5Cl)n24)COC(C)(C)C3)cc1	> 500 mg/kg	inactive	inactive	Non-Toxic	40%	Non-Toxic	1350 mg/kg	–	–	–	–	–	–	–	–	–	–	–	–
COc1ccc(NC(=O)CSc2nnc3c4c(c(C#N)c(Nc5ccc(C)cc5)n23)CC(C)(C)OC4)cc1	> 500 mg/kg	inactive	inactive	Non-Toxic	40%	Non-Toxic	1250 mg/kg	–	–	–	–	–	–	–	–	–	–	–	–
CC1(C)Cc2c(C#N)c(Nc3ccccc3)n3c(SCC(=O)Nc4ccc(Cl)c(Cl)c4)nnc3c2CO1	> 500 mg/kg	inactive	inactive	Non-Toxic	20%	Non-Toxic	1150 mg/kg	–	–	–	–	–	–	–	–	–	–	–	–
CCOC(=O)C(Sc1nnc2c3c(c(C#N)c(Nc4ccccc4)n12)CC(C)(C)OC3)c1ccccc1 (configuration not stated)	520 mg/kg	inactive	inactive	Non-Toxic	60%	Non-Toxic	1200 mg/kg	76 s	95 s	44 mg/kg	6 s	Active	Active	11.8	199 s	inactive	156 s	284 s	inactive
COc1cccc(NC(=O)CSc2nnc3c4c(c(C#N)c(Nc5ccc(C)cc5)n23)CC(C)(C)OC4)c1	> 500 mg/kg	inactive	inactive	Non-Toxic	40%	Non-Toxic	1100 mg/kg	–	–	–	–	–	–	–	–	–	–	–	–
COc1ccc(CSc2nnc3c4c(c(C#N)c(Nc5ccc(C)cc5)n23)CC(C)(C)OC4)cc1	600 mg/kg	inactive	inactive	Non-Toxic	60%	Non-Toxic	1500 mg/kg	71 s	88 s	44 mg/kg	11.4 s	Active	Active	13.6	200.6 s	inactive	158 s	289 s	inactive
Cc1ccc(Nc2c(C#N)c3c(c4nnc(SCc5ccc([N+](=O)[O-])cc5)n24)COC(C)(C)C3)cc1	> 500 mg/kg	inactive	inactive	Non-Toxic	40%	Non-Toxic	1200 mg/kg	–	–	–	–	–	–	–	–	–	–	–	–
CCCCN(CCCC)C(=O)CSc1nnc2c3c(c(C#N)c(Nc4ccccc4)n12)CC(C)(C)OC3	> 500 mg/kg	inactive	inactive	Non-Toxic	20%	Non-Toxic	1000 mg/kg	–	–	–	–	–	–	–	–	–	–	–	–
CC1(C)Cc2c(C#N)c(Nc3ccccc3)n3c(SCC(=O)N(c4ccccc4)c4ccccc4)nnc3c2CO1	580 mg/kg	inactive	inactive	Non-Toxic	80%	Non-Toxic	1250 mg/kg	43 s	79 s	21 mg/kg	88 s	Active	Active	27.6	133 s	inactive	162 s	317 s	inactive
